This passage reports inhibition and IC50 results from ChEMBL document CHEMBL2150985, “Synthesis and antioxidant activity of 1,3,4-oxadiazole tagged thieno[2,3-d]pyrimidine derivatives” (Eur J Med Chem, 2012).

Values after ≈ are worked out from the molar mass of the structure shown.

Format in all cases: functional
A short description of experiment [1]: Antioxidant activity assessed as inhibition of H2O2 radical scavenging activity at 75 ug/mL by spectrophotometric analysis relative to control. A digest of the protocol: (§1)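 H2O2 (40 mM) prepared in phosphate buffer, pH 7.4. Compounds at […] in phosphate buffer were added to the H2O2 solution. Absorbance of the mixture was read at 230 nm, and percent H2O2 scavenging was calculated.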

Experiment [2] relates to Radical scavenging activity. The experiment in a line: Antioxidant activity assessed as inhibition of DPPH free radical production at 25 ug/mL after 30 mins by spectrophotometric analysis relative to control. A digest of the protocol:
(§2)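 Test compound in methanol added to 0.004% (w/v) methanolic DPPH at a 1:4 volume ratio. Incubated 30 min at room temperature. Absorbance read against blank at 517 nm.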

In experiment [3] the test system is Radical scavenging activity. The experiment in a line: Antioxidant activity assessed as inhibition of DPPH free radical production at 50 ug/mL after 30 mins by spectrophotometric analysis relative to control. A digest of the protocol:
as §2

Experiment [4] has as its system Radical scavenging activity. The experiment in a line: Antioxidant activity assessed as inhibition of DPPH free radical production at 75 ug/mL after 30 mins by spectrophotometric analysis relative to control. A digest of the protocol:
as §2

The nature of experiment [5]: Antioxidant activity assessed as inhibition of nitric oxide free radical production at 50 ug/mL after 150 mins by Griess method relative to control. A digest of the protocol: (§3)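 NO generated from sodium nitroprusside (10 mM) in 0.2 M phosphate buffered saline, pH 7.4, with compound at […]. Incubated 150 min at 25 °C. An aliquot was mixed 1:1 with Griess reagent (1% sulfanilamide, 2% H3PO4, 0.1% naphthylethylenediamine dihydrochloride).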

In experiment [6] the test system is Radical scavenging activity. Description: Antioxidant activity assessed as inhibition of DPPH free radical production at 100 ug/mL after 30 mins by spectrophotometric analysis relative to control. In outline: as §2
The nature of experiment [7]: Antioxidant activity assessed as inhibition of nitric oxide free radical production at 25 ug/mL after 150 mins by Griess method relative to control. A digest of the protocol:
as §3

Experiment [8] in a line: Antioxidant activity assessed as inhibition of H2O2 radical scavenging activity by spectrophotometric analysis. A digest of the protocol:
as §1

Experiment [9] in a line: Antioxidant activity assessed as inhibition of H2O2 radical scavenging activity at 50 ug/mL by spectrophotometric analysis relative to control. In outline:
as §1

In experiment [10] the test system is Radical scavenging activity. The experiment in a line: Antioxidant activity assessed as inhibition of DPPH free radical production after 30 mins by spectrophotometric analysis. A digest of the protocol: as §2
Experiment [11] is described as follows: Antioxidant activity assessed as inhibition of nitric oxide free radical production at 75 ug/mL after 150 mins by Griess method relative to control. A digest of the protocol:
as §3

Experiment [12] is described as follows: Antioxidant activity assessed as inhibition of nitric oxide free radical production at 100 ug/mL after 150 mins by Griess method relative to control. A digest of the protocol: as §3
The nature of experiment [13]: Antioxidant activity assessed as inhibition of H2O2 radical scavenging activity at 25 ug/mL by spectrophotometric analysis relative to control. In outline: as §1
The nature of experiment [14]: Antioxidant activity assessed as inhibition of nitric oxide free radical production after 150 mins by Griess method. A digest of the protocol:
as §3

Experiment [15] is described as follows: Antioxidant activity assessed as inhibition of H2O2 radical scavenging activity at 100 ug/mL by spectrophotometric analysis relative to control. In outline:
as §1

As to `Cc1c(-c2nnc(-c3ccc([N+](=O)[O-])cc3)o2)sc2ncnc(Nc3ccc(F)cc3F)c12`, the inhibition was found to be 62.8% in experiment [1]; 64.6% in experiment [2]; 69.5% in experiment [3]; 73.9% in experiment [4]; 71.4% in experiment [5]; 77.8% in experiment [6]. Further, the inhibition in experiment [7] amounted to 63.6%; in [9], 58.1%; in [11], 76.2%; in experiment [12], 79%; in experiment [13] it was 54.4%; in [15], 66.2%. The results for the IC50 in experiment [8], in experiment [10] and in [14] were 22.98 µg/mL (≈ 49.3 µM), 19.34 µg/mL (≈ 41.5 µM) and 19.66 µg/mL (≈ 42.2 µM), respectively.

As to `Cc1c(-c2nnc(-c3ccc(Cl)cc3)o2)sc2ncnc(Nc3ccc(F)cc3)c12`, the inhibition came to 69.8% in experiment [1]; 70.6% in experiment [2]; 74.2% in experiment [3]; 77.8% in experiment [4]; 76.3% in experiment [5]; 81.9% in experiment [6]. Further, the inhibition in experiment [7] is 71.8%; in experiment [9], 67.4%; in [11] it was 79.7%; in [12], 83.6%; in [13] it was 64.1%; in [15], 72.6%. In addition, the figures for the IC50 in experiment [8], in experiment [10] and in [14] were 19.49 µg/mL (≈ 44.5 µM), 17.7 µg/mL (≈ 40.4 µM) and 17.39 µg/mL (≈ 39.7 µM), respectively.

As to `Cc1c(-c2nnc(-c3ccc(Cl)cc3)o2)sc2ncnc(Nc3ccc(Cl)cc3)c12`, the inhibition was 65.7% in experiment [1]; 64.7% in [2]; 68.4% in [3]; 73.8% in experiment [4]; 70.6% in experiment [5]; 77.5% in [6]. In addition, the inhibition is 68.4% in [7]; 62.3% in [9]; 74.2% in experiment [11]; 79.4% in [12]; 58.3% in experiment [13]; 69.8% in [15]. The half-inhibitory concentration (IC50) stood at 21.22 µg/mL (≈ 46.7 µM) in experiment [8], 19.31 µg/mL (≈ 42.5 µM) in experiment [10] and 18.27 µg/mL (≈ 40.2 µM) in experiment [14].

Take `O=C1O[C@H]([C@@H](O)CO)C(O)=C1O` [ASCORBIC ACID]: the inhibition came out at 82.4% in [1]; 82.7% in experiment [2]; 83.5% in experiment [3]; 85.5% in [4]; 86% in [5]; 87.2% in [6]. The inhibition in experiment [7] was 84.7%; in experiment [9], 78.6%; in experiment [11], 88.3%; in experiment [12] it was 90.4%; in [13] it was 76.4%; in experiment [15] it was 86.6%. The IC50 was determined as 16.35 µg/mL (≈ 92.8 µM) in [8], 15.11 µg/mL (≈ 85.8 µM) in [10] and 14.75 µg/mL (≈ 83.7 µM) in experiment [14].

For `Cc1c(-c2nnc(-c3ccccc3)o2)sc2ncnc(Nc3ccc(Cl)cc3)c12`, the inhibition in [1] was 68.2%; in experiment [2], 69.3%; in experiment [3] it was 71.6%; in experiment [4], 76.8%; in [5] it was 74.8%; in [6], 81.3%. For the same compound, the inhibition was 71.3% in [7]; 63.8% in [9]; 77.1% in experiment [11]; 82.9% in experiment [12]; 61.1% in experiment [13]; 71.6% in [15]. Besides, the IC50 in [8] stood at 20.47 µg/mL (≈ 48.8 µM); in experiment [10] it was 18.03 µg/mL (≈ 42.9 µM); in [14], 17.54 µg/mL (≈ 41.8 µM).

For the compound `Cc1c(-c2nnc(-c3ccc(Cl)cc3)o2)sc2ncnc(Nc3ccc(F)c(Cl)c3)c12`, the inhibition in experiment [1] is 68.2%; in experiment [2], 63.9%; in experiment [3] it was 67.9%; in experiment [4] it was 71.5%; in experiment [5], 69.2%; in [6] it was 76.6%. The inhibition was 64.4% in experiment [7]; 64.5% in experiment [9]; 74.7% in experiment [11]; 79.5% in experiment [12]; 61.9% in experiment [13]; 71.9% in experiment [15]. For the same compound, the IC50 came to 20.18 µg/mL (≈ 42.7 µM) in experiment [8], 19.57 µg/mL (≈ 41.4 µM) in experiment [10] and 19.41 µg/mL (≈ 41.1 µM) in [14].

`Cc1c(-c2nnc(-c3ccccc3)o2)sc2ncnc(Nc3ccc(F)cc3F)c12`: the inhibition in experiment [1] is 69%; in experiment [2], 73.9%; in [3], 77.4%; in [4] it was 79.6%; in experiment [5], 79.5%; in experiment [6], 83.8%. The inhibition in experiment [7] worked out at 75.2%; in experiment [9], 65.5%; in experiment [11], 82.6%; in [12] it was 85.4%; in experiment [13], 63.9%; in [15], 72.5%. Moreover, the IC50 in experiment [8] was 19.57 µg/mL (≈ 46.4 µM); in [10], 16.91 µg/mL (≈ 40.1 µM); in experiment [14], 16.61 µg/mL (≈ 39.4 µM).

On to `Cc1c(-c2nnc(-c3ccc([N+](=O)[O-])cc3)o2)sc2ncnc(Nc3ccc(Cl)cc3)c12`, for which the inhibition in experiment [1] came to 58.1%; in [2], 52.7%; in [3] it was 58.2%; in experiment [4], 61.4%; in [5], 63.5%; in [6] it was 67.8%. Moreover, the inhibition came to 61% in experiment [7]; 54% in experiment [9]; 67.6% in [11]; 72.4% in experiment [12]; 51.4% in [13]; 63.7% in experiment [15]. In addition, the IC50 came to 24.33 µg/mL (≈ 52.3 µM) in experiment [8], 23.7 µg/mL (≈ 51 µM) in [10] and 20.49 µg/mL (≈ 44.1 µM) in [14].

For `Cc1c(-c2nnc(-c3ccc([N+](=O)[O-])cc3)o2)sc2ncnc(Nc3ccc(F)cc3)c12`, the inhibition in experiment [1] stood at 60%; in experiment [2], 59.7%; in experiment [3] it was 64.5%; in experiment [4], 68.9%; in experiment [5] it was 66.8%; in [6], 72.2%. In addition, the inhibition in [7] was found to be 62%; in experiment [9] it was 56.6%; in [11] it was 70.9%; in experiment [12], 73.9%; in experiment [13] it was 53.1%; in [15] it was 64.2%. The concentration for half-maximal inhibition (IC50) is 23.54 µg/mL (≈ 52.5 µM) in experiment [8], 20.92 µg/mL (≈ 46.7 µM) in experiment [10] and 20.14 µg/mL (≈ 44.9 µM) in experiment [14].

On to `Cc1c(-c2nnc(-c3ccccc3)o2)sc2ncnc(Nc3ccc(F)cc3)c12`, for which the inhibition in experiment [1] was determined as 71.7%; in experiment [2], 72.5%; in experiment [3], 75.8%; in [4], 78.4%; in experiment [5], 78.1%; in [6] it was 83.1%. The inhibition in [7] worked out at 73.1%; in experiment [9], 69.5%; in experiment [11] it was 82.4%; in experiment [12], 84.9%; in experiment [13], 66.3%; in experiment [15], 74.2%. Moreover, the results for the IC50 in [8], in experiment [10] and in experiment [14] were 18.85 µg/mL (≈ 46.7 µM), 17.25 µg/mL (≈ 42.8 µM) and 17.1 µg/mL (≈ 42.4 µM), respectively.

Regarding `Cc1c(-c2nnc(-c3ccc(Cl)cc3)o2)sc2ncnc(Nc3ccc(F)cc3F)c12`, the inhibition was 74.5% in experiment [1]; 76.4% in [2]; 79.7% in experiment [3]; 83.3% in experiment [4]; 83.3% in experiment [5]; 85.8% in [6]. In addition, the inhibition turned out to be 78.2% in experiment [7]; 71.7% in experiment [9]; 84.6% in experiment [11]; 86.2% in experiment [12]; 68.4% in experiment [13]; 79.7% in experiment [15]. For the same compound, the IC50 was 18.26 µg/mL (≈ 40.1 µM) in experiment [8], 16.35 µg/mL (≈ 35.9 µM) in [10] and 15.98 µg/mL (≈ 35.1 µM) in experiment [14].

Turning to `Cc1c(-c2nnc(-c3ccc([N+](=O)[O-])cc3)o2)sc2ncnc(Nc3ccc(F)c(Cl)c3)c12`, the inhibition in experiment [1] worked out at 50.4%; in [2], 48.6%; in [3], 52.9%; in experiment [4], 56.6%; in experiment [5], 56.5%; in experiment [6], 61.9%. Besides, the inhibition in experiment [7] was 53.6%; in experiment [9], 47.4%; in [11] it was 60%; in [12], 64.3%; in [13], 45%; in experiment [15], 53.6%. In addition, the half-maximal inhibitory concentration (IC50) in experiment [8] is 27.76 µg/mL (≈ 57.5 µM); in experiment [10], 25.69 µg/mL (≈ 53.2 µM); in [14], 23.3 µg/mL (≈ 48.3 µM).
